Measurements as given in ChEMBL document CHEMBL1134275, “New pyridoquinoline derivatives as potential inhibitors of the fluoroquinolone efflux pump in resistant Enterobacter aerogenes strains” (2001).

Tests used:
Assay type in all cases: functional
Klebsiella aerogenes [1] = experiment: Inhibitory activity against ATCC 13048 strain(Enterobacter aerogenes) in the presence of ciprofloxacin fluoroquinolone at 16 ug/mL
In short: (§1)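 Checkerboard microtitration MIC with fluoroquinolone plus test compound against E. aerogenes ATCC 13048 or its p9 derivative carrying plasmid-borne E. coli marA. Bacteria were grown in Luria-Bertani or Mueller-Hinton broth at 37 °C, with 15 µg/mL tetracycline for p9. Wells were inoculated at 10^5 cells/mL and growth was scored visually after 18 h at 37 °C. Values are means of two independent experiments.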

Klebsiella aerogenes [2] = experiment: Inhibitory activity against p9- (derivative of ATCC )13048 strain(Enterobacter aerogenes) in the presence of Norfloxacin and fluoroquinolone at 16 ug/mL; in short: as §1
Klebsiella aerogenes [3] = experiment: Inhibitory activity against p9- (derivative of ATCC )13048 strain(Enterobacter aerogenes) in the presence of ciprofloxacin and fluoroquinolone at 16 ug/mL; in short: as §1
Klebsiella aerogenes [4] = experiment: Inhibitory activity against ATCC 13048 strain(Enterobacter aerogenes) in the presence of Norfloxacin and fluoroquinolone at 16 ug/mL; in short: as §1
Klebsiella aerogenes [5] = experiment: Inhibitory activity against p9- (derivative of ATCC )13048 strain(Enterobacter aerogenes) in the presence of Norfloxacin and luoroquinolone at 16 ug/mL; in short: as §1
Klebsiella aerogenes [6] = experiment: Inhibitory activity against Enterobacter aerogenes-3 strain in the presence of Norfloxacin and fluoroquinolone at 128 ug/mL
In short: (§2)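 Compound ranged 8–128 µg/mL, combined with norfloxacin at 16–128 µg/mL or ciprofloxacin at 4–64 µg/mL (final). Cells were grown in LB or MH broth at 37 °C and wells inoculated at 10^5 cells/mL. After 18 h at 37 °C growth was read visually. Values are means of two independent experiments.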

Klebsiella aerogenes [7] = experiment: Inhibitory activity against Enterobacter aerogenes-3 istrainn the presence of ciprofloxacin and fluoroquinolone at 128 ug/mL; in short: as §2
Klebsiella aerogenes [8] = experiment: Inhibitory activity against ATCC 13048 strain(Enterobacter aerogenes) in the presence of Norfloxacin and fluoroquinolone at a concentration of 16 ug/mL; in short: as §1
Klebsiella aerogenes [9] = experiment: Inhibitory activity against Enterobacter aerogenes-3 strain in the presence of Norfloxacin and fluoroquinolone at 64 ug/mL; in short: as §2
Klebsiella aerogenes [10] = experiment: Inhibitory activity against Enterobacter aerogenes-3 istrainn the presence of ciprofloxacin and fluoroquinolone at 64 ug/mL; in short: as §2
Klebsiella aerogenes [11] = experiment: Inhibitory activity against ATCC 13048 strain(Enterobacter aerogenes) in the presence of ciprofloxacin fluoroquinolone at 32 ug/mL; in short: as §1
Klebsiella aerogenes [12] = experiment: Inhibitory activity against ATCC 13048 strain(Enterobacter aerogenes) in the presence of Norfloxacin and fluoroquinolone at 32 ug/mL; in short: as §1

Structure (SMILES)	MIC (Klebsiella aerogenes [1]) [µg/mL]	MIC (Klebsiella aerogenes [2]) [µg/mL]	MIC (Klebsiella aerogenes [3]) [µg/mL]	MIC (Klebsiella aerogenes [4]) [µg/mL]	MIC (Klebsiella aerogenes [5]) [µg/mL]	MIC (Klebsiella aerogenes [6]) [µg/mL]	MIC (Klebsiella aerogenes [7]) [µg/mL]	MIC (Klebsiella aerogenes [8]) [µg/mL]	MIC (Klebsiella aerogenes [9]) [µg/mL]	MIC (Klebsiella aerogenes [10]) [µg/mL]	MIC (Klebsiella aerogenes [11]) [µg/mL]	MIC (Klebsiella aerogenes [12]) [µg/mL]
CCN(CC)CCSc1cc(C)nc2c(C)c3nc(C)cc(SCCN(CC)CC)c3cc12	0.025	1	0.5	0.05								
Cc1cc(OCCN(C(C)C)C(C)C)c2cc3c(OCCN(C(C)C)C(C)C)cc(C)nc3c(C)c2n1	0.05		0.5	0.05	2							
Cc1cc(OCCN2CCCCC2)c2cc3c(OCCN4CCCCC4)cc(C)nc3c(C)c2n1	0.025	1	0.25	0.1		128	32					
Cc1cc(OCCCN(C)C)c2cc3c(OCCCN(C)C)cc(C)nc3c(C)c2n1	0.025	1	0.05	0.05		128	32					
Cc1cc(OCCN(C)C)c2cc3c(OCCN(C)C)cc(C)nc3c(C)c2n1	0.025	1	0.25					0.1				
Cc1cc(OCCN2CCOCC2)c2cc3c(OCCN4CCOCC4)cc(C)nc3c(C)c2n1	0.025	2	0.5	0.05								
Cc1cc(SCCN(C)C)c2cc3c(SCCN(C)C)cc(C)nc3c(C)c2n1	0.025	0.25	0.25	0.05		16	4		64	8	0.1	0.25
Cc1cc(SCCn2cccc2)c2cc3c(SCCn4cccc4)cc(C)nc3c(C)c2n1	0.025	0.5	0.1	0.025								
Cc1cc(SCCN2CCCCC2)c2cc3c(SCCN4CCCCC4)cc(C)nc3c(C)c2n1	0.025	2	0.5	0.05								
O=C(O)c1cn(C2CC2)c2cc(N3CCNCC3)c(F)cc2c1=O [CIPROFLOXACIN]	0.5	32		0.025								
CCn1cc(C(=O)O)c(=O)c2cc(F)c(N3CCNCC3)cc21 [NORFLOXACIN]		128		0.05								
